Data on 15 compounds can be found in ChEMBL document CHEMBL1141770, “Antineoplastic agents. 515. Synthesis of human cancer cell growth inhibitors derived from 3,4-methylenedioxy-5,4'-dimethoxy-3'-amino-Z-stilbene” (J Nat Prod, 2005).

Converted amounts (≈) assume the structure as drawn.

One series has as its system Neisseria gonorrhoeae. Put plainly: Antimicrobial activity against Neisseria gonorrhoeae ATCC 49226 by broth microdilution assay. Type of series: functional. In a few lines:
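Screened by broth microdilution following NCCLS guidelines for bacteria grown aerobically. Each assay was repeated at least twice, on separate days.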
In general terms: Dilution methods test growth across graded concentrations, often in twofold steps.

The next series relates to BXPC-3. Kind of series: Growth inhibition of human BxPC3 cells by sulforhodamine B method. Format: functional. In a few lines:
(§1)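 Sulforhodamine B assay, with growth inhibition read as reduced formation of cellular protein.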

In the next series the test system is NCI-H460. Kind of series: Growth inhibition of human NCI-H460 cells by sulforhodamine B method. Format: functional. In a few lines:
as §1
(In general: Sulforhodamine B stains cellular protein and so reports cell mass.)

Series [1] deals with MCF7. Kind of series: Growth inhibition of human MCF7 after 48 hrs by sulforhodamine B method. Type of series: functional, cell-based. To be noted: MCF7, 48 h. In a few lines:
as §1

A further series relates to DU-145. Kind of series: Growth inhibition of human DU145 cells by sulforhodamine B method. Format: functional. In a few lines: as §1
For a further series, the system named is P388. Put plainly: Cytotoxicity against mouse P388 cells by sulforhodamine B method. Type of series: functional. In a few lines:
as §1

A further series concerns SF-295. Kind of series: Growth inhibition of human SF295 cells by sulforhodamine B method. Type of series: functional. In a few lines:
as §1

Series [2] can be described thus: Solubility in water. Type of series: physicochemical.
For the next series, the system named is Cryptococcus neoformans. Kind of series: Antimicrobial activity against Cryptococcus neoformans ATCC 90112 by broth microdilution assay. Format: functional. In a few lines:
(§2)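 Broth microdilution following NCCLS standards: M7-A5 for aerobic bacteria and M27-A2 for yeasts. Each assay was repeated at least twice on separate days.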

For series [3], the species on record is Bos taurus. Kind of series: Displacement of [3H]colchicine from bovine tubulin at 50 uM. In a few lines: (§3)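 Bovine brain tubulin at 0.1 mg/mL (1.0 µM) incubated with 5.0 µM [3H]colchicine and inhibitor at the stated concentration. Read-out is inhibition of radiolabel binding to tubulin, in % ± SD.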
(Displacement assays read how much labelled ligand stays bound in the presence of the test substance.)

For series [4], the species on record is Bos taurus. Put plainly: Displacement of [3H]vinblastine from bovine tubulin at 80 uM. In a few lines:
(§4)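 Bovine brain tubulin at 0.5 mg/mL (5.0 µM) with 5 µM [3H]vinblastine and inhibitor as stated, in 0.5 mM MgCl2, 0.1 M MES pH 6.9 and 4% (v/v) DMSO. Incubated 30 min at 20–22 °C. Bound label separated by centrifugal gel filtration on syringe columns at 2,000 rpm; result is % inhibition ± SD.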

Another series concerns Enterococcus faecalis. Kind of series: Antimicrobial activity against Enterococcus faecalis ATCC 29212 by broth microdilution assay. Format: functional. In a few lines:
as §2

Series [5] is filed under the species Bos taurus. Put plainly: Displacement of [3H]vinblastine from bovine tubulin at 10 uM. In a few lines:
as §4

Series [6] is filed under the species Bos taurus. Kind of series: Displacement of [3H]colchicine from bovine tubulin at 2 uM. In a few lines: as §3
The nature of series [7]: Inhibition of bovine brain tubulin assembly. Set-up: species or system Bos taurus. In a few lines:
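Bovine brain tubulin at 1.0 mg/mL (10 µM) assembled with varying inhibitor concentrations. IC50 reported in µM ± SD.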

Series [8] concerns MCF7. Put plainly: Increase in mitotic index in human MCF7 cells at 10 times the IC50 concentration after 16 hrs. Type of series: functional. In a few lines:
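MCF-7 cells grown with drug for 16 h, then DNA stain added. Result is the percentage of cells in mitosis.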

The test system of another series is Streptococcus pneumoniae. Put plainly: Antimicrobial activity against Streptococcus pneumoniae ATCC 6303 by broth microdilution assay. Type of series: functional. In a few lines:
as §2

In the case of `COc1ccc(/C=C\c2cc(OC)c3c(c2)OCO3)cc1NC(=O)[C@H](Cc1ccc(OP(=O)([O-])O)cc1)NP(=O)(O)O.[Na+]`, it took 4 µg/mL to inhibit growth against Neisseria gonorrhoeae (MIC). In addition, the GI50 was 18.6 µg/mL in the series with BXPC-3; over 1 µg/mL in the series on NCI-H460; 1.3 µg/mL in the series with MCF7 [1]; over 1 µg/mL in the series on DU-145; 0.27 µg/mL in the series on P388; over 1 µg/mL in the series on SF-295.

With `COc1ccc(/C=C\c2cc(OC)c3c(c2)OCO3)cc1NC(=O)[C@H](Cc1ccc(OP(=O)(OCc2ccccc2)OCc2ccccc2)cc1)NP(=O)(OCc1ccccc1)OCc1ccccc1`, halving of growth in the series with P388 (GI50) required 10 µg/mL (≈ 10.2 µM).

For the compound `COc1ccc(/C=C\c2cc(OC)c3c(c2)OCO3)cc1NC(=O)[C@@H](N)Cc1ccc(O)cc1.Cl`, the GI50 in the series with BXPC-3 is 0.064 µg/mL; in the series with NCI-H460, 0.096 µg/mL; with MCF7 [1], 0.041 µg/mL; in the series with DU-145, 0.08 µg/mL; in the series with P388 it was 0.0329 µg/mL; with SF-295 it was 0.064 µg/mL. In addition, in series [2], the solubility was under 100 µg/mL.

For the compound `COc1ccc(/C=C\c2cc(OC)c3c(c2)OCO3)cc1NC(=O)[C@H](C)[C@@H](OC)[C@@H]1CCCN1C(=O)OC(C)(C)C`, the GI50 was found to be 0.58 µg/mL (≈ 1.02 µM) in the series on BXPC-3; 0.75 µg/mL (≈ 1.32 µM) in the series on NCI-H460; 0.38 µg/mL (≈ 0.668 µM) in the series with MCF7 [1]; 1.9 µg/mL (≈ 3.34 µM) with DU-145; 0.225 µg/mL (≈ 0.396 µM) in the series on P388; 0.53 µg/mL (≈ 0.932 µM) with SF-295. Further, in the series on Cryptococcus neoformans, the MIC was found to be 64 µg/mL (≈ 113 µM).

As to `COc1ccc(/C=C\c2cc(OC)c3c(c2)OCO3)cc1NC(=O)[C@H](CC(=O)OC(C)(C)C)NC(=O)OC(C)(C)C`, the concentration for 50% growth inhibition (GI50) in the series on BXPC-3 turned out to be 3.4 µg/mL (≈ 5.96 µM); in the series on NCI-H460 it was 1.7 µg/mL (≈ 2.98 µM); with MCF7 [1] it was 3 µg/mL (≈ 5.26 µM); in the series with DU-145 it was 2.3 µg/mL (≈ 4.03 µM); in the series on P388, 0.385 µg/mL (≈ 0.675 µM); with SF-295, 2.4 µg/mL (≈ 4.21 µM).

Regarding `CC[C@H](C)[C@@H]([C@@H](CC(=O)N1CCC[C@H]1[C@H](OC)[C@@H](C)C(=O)O)OC)N(C)C(=O)[C@@H](NC(=O)[C@H](C(C)C)N(C)C)C(C)C`, the figures for the Activity in the series listed under Bos taurus [3] and in the series listed under Bos taurus [4] were 5.2% and 87%, respectively.

On to `COc1ccc(/C=C\c2cc(OC)c3c(c2)OCO3)cc1NC(=O)[C@@H](N)Cc1ccc(OP(=O)(O)O)cc1`, for which the MIC with Neisseria gonorrhoeae was determined as 0.125 µg/mL (≈ 0.23 µM); in the series on Enterococcus faecalis, 16 µg/mL (≈ 29.5 µM). The GI50 in the series with BXPC-3 was over 1 µg/mL; in the series on NCI-H460, over 1 µg/mL; in the series on MCF7 [1], over 1 µg/mL; with DU-145, over 1 µg/mL; in the series on P388 it was over 10 µg/mL; in the series on SF-295, over 1 µg/mL.

Take `COc1ccc(/C=C\c2cc(OC)c(OC)c(OC)c2)cc1O` [COMBRETASTATIN A4]: the figures for the Activity in the series listed under Bos taurus [5], in the series listed under Bos taurus [6] and in the series filed under Bos taurus [4] were 0%, 98% and 0%, respectively.

Consider `CC[C@H](C)[C@@H]([C@@H](CC(=O)N1CCC[C@H]1[C@H](OC)[C@@H](C)C(=O)Nc1cc(/C=C\c2cc(OC)c3c(c2)OCO3)ccc1OC)OC)N(C)C(=O)[C@@H](NC(=O)[C@H](C(C)C)N(C)C)C(C)C`, for which, in [7], half-maximal inhibition (IC50) was put at 1300 nM. Moreover, the Activity in the series filed under Bos taurus [5] was 48%; in the series with MCF7 [8], 57%; in the series filed under Bos taurus [3], 30%; in the series listed under Bos taurus [4] it was 87%. Moreover, the 50% growth inhibitory concentration (GI50) in the series on BXPC-3 was 0.048 µg/mL (≈ 0.0545 µM); in the series with NCI-H460, 0.025 µg/mL (≈ 0.0284 µM); in the series on MCF7 [1], 0.032 µg/mL (≈ 0.0364 µM); with DU-145, 0.02 µg/mL (≈ 0.0227 µM); in the series on P388, under 0.01 µg/mL; with SF-295, 0.0031 µg/mL (≈ 0.00352 µM).

As for `COc1ccc(/C=C\c2cc(OC)c3c(c2)OCO3)cc1NC(=O)[C@@H](N)CC(=O)[O-].[Na+]`, the GI50 with BXPC-3 turned out to be 0.38 µg/mL; with NCI-H460, 0.3 µg/mL; in the series on MCF7 [1], 0.51 µg/mL; in the series with DU-145 it was 0.33 µg/mL; in the series with P388, 0.361 µg/mL; in the series on SF-295 it was 0.25 µg/mL. Also, in [2], the solubility is under 100 µg/mL.

For `COc1ccc(/C=C\c2cc(OC)c3c(c2)OCO3)cc1NC(=O)[C@H](Cc1ccc(OP(=O)(OCc2ccccc2)OCc2ccccc2)cc1)NC(=O)OCc1ccccc1`, the GI50 in the series with BXPC-3 was over 10 µg/mL; in the series with NCI-H460, over 10 µg/mL; in the series on MCF7 [1], over 10 µg/mL; with DU-145, over 10 µg/mL; with P388, 0.133 µg/mL (≈ 0.155 µM); in the series on SF-295, over 10 µg/mL. Moreover, 64 µg/mL (≈ 74.7 µM) was the least that counted as inhibitory in the series on Enterococcus faecalis (MIC).

As to `CC[C@H](C)[C@@H]([C@@H](CC(=O)N1CCC[C@H]1[C@H](OC)[C@@H](C)C(=O)N[C@@H](Cc1ccccc1)c1nccs1)OC)N(C)C(=O)[C@@H](NC(=O)[C@H](C(C)C)N(C)C)C(C)C` [DOLASTATIN-10], in the series listed under Bos taurus [5], the Activity was found to be 96%.

Take `COc1ccc(/C=C\c2cc(OC)c3c(c2)OCO3)cc1N`: the Activity in the series listed under Bos taurus [5] is 0%; in the series filed under Bos taurus [6] it was 85%; in the series listed under Bos taurus [4], 0%.

As to `COc1ccc(/C=C\c2cc(OC)c3c(c2)OCO3)cc1NC(=O)[C@H](C)[C@@H](OC)[C@@H]1CCCN1.O=C(O)C(F)(F)F`, the MIC was 8 µg/mL against Streptococcus pneumoniae, 16 µg/mL against Neisseria gonorrhoeae, 64 µg/mL in the series on Cryptococcus neoformans and 32 µg/mL against Enterococcus faecalis. In addition, the GI50 in the series on BXPC-3 was found to be 0.23 µg/mL; in the series with NCI-H460 it was 0.062 µg/mL; in the series with MCF7 [1] it was 0.07 µg/mL; in the series on DU-145, 0.26 µg/mL; with P388 it was 0.0263 µg/mL; with SF-295 it was 0.054 µg/mL.

On to `COc1ccc(/C=C\c2cc(OC)c3c(c2)OCO3)cc1NC(=O)[C@H](Cc1ccc(OC(C)(C)C)cc1)NC(=O)OCc1ccccc1`, for which the GI50 in the series with BXPC-3 came out at 0.049 µg/mL (≈ 0.0751 µM); in the series with NCI-H460 it was 0.41 µg/mL (≈ 0.628 µM); with MCF7 [1] it was 0.36 µg/mL (≈ 0.552 µM); with DU-145, 0.39 µg/mL (≈ 0.597 µM); with P388, 0.38 µg/mL (≈ 0.582 µM); with SF-295 it was 0.44 µg/mL (≈ 0.674 µM).

In general, MIC refers to the least concentration at which growth counts as inhibited. Read a high MIC as weaker potency. A word on the GI50: it is the concentration giving 50% growth inhibition. A higher GI50 goes with lower sensitivity of the cells. Broadly, the solubility is the concentration that dissolves in the medium under given conditions. Higher therefore signals a readily soluble substance. As usually defined, the IC50 is the point on the concentration scale where inhibition reaches its midpoint. Read a high IC50 as weaker potency.
